The subject of assay [1] is HUVEC. Briefly: Antiproliferative activity against HUVEC assessed as growth inhibition rate at 100 uM after 24 hrs by MTT assay. The assay is classed as functional. The note with it: Homo sapiens, read-out: GI. Summed up:
(§1)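 HUVECs (passages 3–5, primary cord isolates) seeded at 1 × 10⁴ cells/well. Medium replaced with M199 containing 1% FBS plus compound. Viability read by MTT after 24 h. Percent inhibition was calculated from A570 minus A630 of treated versus control wells, and IC50 determined. Triplicate experiments, means ± SEM.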

Assay [2] concerns HUVEC. Kind of assay: Antiproliferative activity against HUVEC assessed as growth inhibition rate at 10 uM after 24 hrs by MTT assay. The class given is functional. The following applies: Homo sapiens, read-out: GI. A digest of the protocol: as §1
In general terms: Formazan colour is commonly taken as a measure of viable cells.

In assay [3] the test system is HUVEC. Kind of assay: Antiproliferative activity against HUVEC assessed as growth inhibition rate after 24 hrs by MTT assay. The assay is classed as functional, cell-based. The note with it: Homo sapiens. Summed up: as §1

On to `COc1cc2ccc(=O)oc2cc1OCC(=O)c1ccc(Cl)c(Cl)c1`, for which the inhibition of growth at 100 µM in the assay on HUVEC [1] was 42.8%. Moreover, in the assay with HUVEC [2], the inhibition of growth at 10 µM came to 0%.

With `COc1cc2ccc(=O)oc2cc1OCC(O)CNC(C)C` (stereo unspecified), the inhibition of growth at 100 µM with HUVEC [1] was 6.3%. Moreover, in the assay with HUVEC [2], the inhibition of growth at 10 µM worked out at 0.1%.

On to `COc1cc2ccc(=O)oc2cc1OCCN1CCCC1`, for which, in the assay with HUVEC [1], the inhibition of growth at 100 µM came to 7.9%. In addition, in the assay on HUVEC [2], the inhibition of growth at 10 µM was 1.9%.

`COc1cc2ccc(=O)oc2cc1OCCBr`: the inhibition of growth at 100 µM with HUVEC [1] was 5.6%. Further, the inhibition of growth at 10 µM with HUVEC [2] came out at 4.9%.

On to `COc1cc2ccc(=O)oc2cc1OCCN1CCN(C)CC1`, for which the inhibition of growth at 100 µM in the assay with HUVEC [1] worked out at 12%. Besides, the inhibition of growth at 10 µM in the assay on HUVEC [2] is 0%.

As for `CCN(CC)CC(O)COc1cc2oc(=O)ccc2cc1OC` (stereo unspecified), the inhibition of growth at 100 µM in the assay with HUVEC [1] came to 0.3%. Besides, the inhibition of growth at 10 µM in the assay on HUVEC [2] was 0.5%.

As for `COc1cc2ccc(=O)oc2cc1OCC1CO1` (stereo unspecified), the IC50 with HUVEC [3] came to 5.3 µM. Further, the inhibition of growth at 100 µM in the assay on HUVEC [1] was 95.5%. Moreover, the inhibition of growth at 10 µM in the assay on HUVEC [2] was determined as 62.2%.

Consider `COc1cc2ccc(=O)oc2cc1OCCCCBr`, for which, in the assay with HUVEC [1], the inhibition of growth at 100 µM came out at 16.9%. Besides, the inhibition of growth at 10 µM in the assay on HUVEC [2] came to 11.2%.

In the case of `COc1cc2ccc(=O)oc2cc1OCCN1CCCCC1`, in the assay on HUVEC [1], the inhibition of growth at 100 µM was 6.1%. Also, in the assay with HUVEC [2], the inhibition of growth at 10 µM is 0.1%.

Regarding `COc1cc2ccc(=O)oc2cc1OCC(O)CN1CCCC1` (stereo unspecified), the inhibition of growth at 100 µM in the assay with HUVEC [1] turned out to be 0.3%. Moreover, the inhibition of growth at 10 µM in the assay on HUVEC [2] was 0.5%.

Regarding `COc1ccc(C(=O)COc2cc3oc(=O)ccc3cc2OC)cc1`, the IC50 in the assay with HUVEC [3] came out at 37.5 µM. The inhibition of growth at 100 µM with HUVEC [1] stood at 85.6%. Moreover, in the assay on HUVEC [2], the inhibition of growth at 10 µM stood at 7.6%.

`CCN(CC)CCOc1cc2oc(=O)ccc2cc1OC`: in the assay with HUVEC [1], the inhibition of growth at 100 µM was 3.1%. Besides, in the assay with HUVEC [2], the inhibition of growth at 10 µM stood at 0.1%.

As usually defined, the IC50 is the concentration at which inhibition is half-maximal.

For the origin of these results see ChEMBL document CHEMBL2331484, “Synthesis and biological evaluation of scopoletin derivatives” (Bioorg Med Chem, 2013).
